# ChEMBL document CHEMBL5036371, “Steroid-Quinoline Hybrids for Disruption and Reversion of Protein Aggregation Processes” (ACS Med Chem Lett, 2022)
# The source made the active and inactive calls. No cut-off for these calls is given here.
# Assays:
# [1] = molecular target: Heat shock protein beta-1 (Homo sapiens) (UniProt P04792); assay: Disaggregation of protein aggregates in human HeLa cells expressing HSP27:GFP assessed as HSP27:GFP foci area per cell cell at 50 uM for 12 hr in presence of nilotinib by green fluorescent protein based confocal microscopy (rvb = 0.71)
# Method in brief: (§1)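 Sensor HeLa cells (HSP27:GFP) were kept for 48 h with 5 μM nilotinib, and 50 μM compound was co-added for the final 12 h in 0.5% EtOH vehicle. Green foci per cell (count and mean area) were quantified by fluorescence microscopy. Data are mean ± SD, n = 4–10, about 4700 cells per condition. Comparison was against nilotinib alone by unpaired t test.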
# [2] = molecular target: Amyloid-beta precursor protein (Homo sapiens) (UniProt P05067); assay: Disaggregation of aggregated human amyloid beta (1 to 42) preformed fibrils in human SH-SY5Y cells assessed as decrease the number of foci to basal levels at 50 uM for 12 hrs by confocal microscopy relative to control; type: cell-based
# Method in brief: (§2)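 SH-SY5Y cells were loaded for 16 h with preaggregated synthetic Aβ1–42, then given compound at 50 μM for a further 12 h in 0.5% EtOH vehicle. Cells were fixed, stained with Proteostat and imaged by confocal microscopy. Number and average area of aggregate foci per cell were scored over 10–20 fields, n = 2, about 370 cells per condition. Data are mean ± SD, unpaired t test.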
# [3] = molecular target: Amyloid-beta precursor protein (Homo sapiens) (UniProt P05067); assay: Inhibition of amyloid beta (1 to 42) (unknown origin) aggregation assessed as reduction in fluorescence intensity at 20 uM measured upto 30 h by thioflavin-T fluorescence assay
# Method in brief: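 Aβ1–42 peptide (10 μM) fibrillation with 20 μM compound was followed over time by thioflavin-T fluorescence, with quercetin as positive control. Inhibition was judged from reduction of final fluorescence intensity.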
# [4] = tested on: HeLa; assay: Cytotoxicity against human HeLa cells assessed as reduction in cell viability at 0.1 to 100 uM incubated for 24 to 48 hrs by Alamar blue colorimetric assay; type: cell-based; settings: dose lower 0.1 µM, time lower 24 hrs, dose upper 100 µM, time upper 48 hrs
# Method in brief: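 Resazurin (alamarBlue) metabolic viability read-out in HeLa cells exposed for 24 and 48 h to 0.1, 1, 10, 50 and 100 μM compound.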
# [5] = molecular target: Heat shock protein beta-1 (Homo sapiens) (UniProt P04792); assay: Disaggregation of protein aggregates in human HeLa cells expressing HSP27:GFP assessed as number of HSP27:GFP foci per cell at 50 uM for 12 hr in presence of nilotinib by green fluorescent protein based confocal microscopy (rvb = 0.71); method in brief: as §1
# [6] = molecular target: Amyloid-beta precursor protein (Homo sapiens) (UniProt P05067); assay: Disaggregation of aggregated huamn amyloid beta (1 to 42) fibrils in human SH-SY5Y cells assessed as decrease the area of foci to basal levels at 50 uM for 12 hour by confocal microscopy relative to control; type: cell-based; method in brief: as §2
# [7] = molecular target: Heat shock protein beta-1 (Homo sapiens) (UniProt P04792); assay: Aggregation in human HeLa cells expressing HSP27:GFP protein sensor assessed as number of HSP27:GFP foci per cell at 5 uM incubated for 48 hr by green fluorescent protein based confocal microscopy (rvb = 0.71)
# Method in brief: (§3)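 HeLa cells stably expressing the HSP27:GFP aggregation sensor were exposed to 5 μM nilotinib for 48 h in 0.5% EtOH vehicle. Sensor relocalization to foci was imaged by fluorescence microscopy, and green foci number and average area per cell were scored. Data are mean ± SD, n = 4–10, about 4700 cells per condition, compared by unpaired Student's t test.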
# [8] = molecular target: Heat shock protein beta-1 (Homo sapiens) (UniProt P04792); assay: Aggregation in human HeLa cells expressing HSP27:GFP protein in sensor assessed as HSP27:GFP foci area per cell at 5 uM incubated for 48 hrs by green fluorescent protein based confocal microscopy (rvb = 0.6); method in brief: as §3
# Chain of Heat shock protein beta-1 (Homo sapiens) (P04792 whole entry): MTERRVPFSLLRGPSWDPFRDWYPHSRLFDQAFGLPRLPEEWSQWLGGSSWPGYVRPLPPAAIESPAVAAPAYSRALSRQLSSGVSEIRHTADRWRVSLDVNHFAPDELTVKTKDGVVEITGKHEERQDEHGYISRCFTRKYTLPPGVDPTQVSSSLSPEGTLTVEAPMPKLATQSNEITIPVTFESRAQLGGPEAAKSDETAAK
# Chain of Amyloid-beta precursor protein (Homo sapiens) (P05067 whole entry): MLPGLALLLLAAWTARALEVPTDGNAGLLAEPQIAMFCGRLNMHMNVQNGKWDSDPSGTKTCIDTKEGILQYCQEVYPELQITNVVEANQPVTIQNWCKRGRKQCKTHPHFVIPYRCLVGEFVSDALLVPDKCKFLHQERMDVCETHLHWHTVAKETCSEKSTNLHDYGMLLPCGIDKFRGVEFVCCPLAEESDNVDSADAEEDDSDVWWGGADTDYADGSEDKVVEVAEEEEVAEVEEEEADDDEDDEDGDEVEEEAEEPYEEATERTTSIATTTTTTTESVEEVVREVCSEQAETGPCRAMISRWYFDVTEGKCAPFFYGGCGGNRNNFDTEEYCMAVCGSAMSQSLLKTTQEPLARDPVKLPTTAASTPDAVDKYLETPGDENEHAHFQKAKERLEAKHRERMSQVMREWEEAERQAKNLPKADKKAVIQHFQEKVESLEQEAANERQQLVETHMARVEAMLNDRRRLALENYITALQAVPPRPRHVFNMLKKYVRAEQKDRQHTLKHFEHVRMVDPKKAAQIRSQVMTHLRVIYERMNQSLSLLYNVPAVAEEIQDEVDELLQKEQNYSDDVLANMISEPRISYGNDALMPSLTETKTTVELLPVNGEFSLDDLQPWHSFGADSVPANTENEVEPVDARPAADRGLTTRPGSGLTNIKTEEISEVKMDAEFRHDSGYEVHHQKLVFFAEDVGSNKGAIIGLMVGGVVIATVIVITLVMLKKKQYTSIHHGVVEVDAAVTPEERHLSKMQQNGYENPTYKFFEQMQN
SMILES,Activity [1] [%],Activity [2],inhibition [3],Activity [5] [%],Activity [6],Activity [7],Activity [8] [um2],Activity [4]
CC(C)CCC[C@@H](C)[C@H]1CC[C@H]2[C@@H]3CC=C4c5c(nc6ccccc6c5-c5ccccc5)CC[C@]4(C)[C@H]3CC[C@]12C,50,Active,inactive,50,inactive,–,–,Non-Toxic
CC(C)CCC[C@@H](C)[C@H]1CC[C@H]2[C@@H]3CC=C4c5c(nc6ccc(Cl)cc6c5-c5ccccc5Cl)CC[C@]4(C)[C@H]3CC[C@]12C,50,Active,Active,50,inactive,–,–,Non-Toxic
Cc1cn(-c2cc(NC(=O)c3ccc(C)c(Nc4nccc(-c5cccnc5)n4)c3)cc(C(F)(F)F)c2)cn1,–,–,–,–,–,3.96,7.5,–

# Continued, in another order:
Activity [1] [%],Activity [2],inhibition [3],Activity [5] [%],Activity [6],Activity [7],Activity [8] [um2],SMILES,Activity [4]
50,inactive,inactive,50,Active,–,–,CC(C)CCC[C@@H](C)[C@H]1CC[C@H]2[C@@H]3CC=C4c5c(nc6ccc(Cl)cc6c5-c5ccccc5)CC[C@]4(C)[C@H]3CC[C@]12C,Non-Toxic
50,Active,Active,50,inactive,–,–,Cc1c2c(nc3ccccc13)CC[C@@]1(C)C2=CC[C@H]2[C@@H]3CC[C@H]([C@H](C)CCCC(C)C)[C@@]3(C)CC[C@@H]21,Non-Toxic
